{"data": "Experimental data pooled from the literature", "target": "Serine/threonine-protein kinase SIK3 (SIK3, Homo sapiens, UniProt Q9Y2K2)"}
{"SMILES": "CN(C)CC#Cc1ccc(OCCCc2sc(N3CCc4cccc(C(=O)Nc5nc6ccccc6s5)c4C3)nc2C(=O)O)c(F)c1", "test": "cell-free assay, competition with immobilised ligand", "setting": "1 µM", "remaining binding [%]": 77}
{"SMILES": "O=C(c1ccc(Nc2ncc(Cl)c(-c3cc4ccccc4s3)n2)cc1)N1CCC(N2CCCC2)CC1", "test": "binding, competition with immobilised ligand", "setting": "1 µM", "remaining binding [%]": 98}
{"SMILES": "F[C@@H]1CCN(c2nccc(-c3cnn4ncccc34)n2)C1", "test": "binding", "setting": "1 µM", "remaining binding [%]": 74}
{"SMILES": "O=C(NCC1CCOCC1)c1n[nH]cc1NC(=O)c1c(F)cccc1F", "test": "binding, competition with immobilised ligand", "setting": "1 µM", "remaining binding [%]": 88}
{"SMILES": "CCN1CCN(Cc2ccc(C(=O)Nc3ccc(C)c(Oc4ccc5c(c4)CC(=O)N5)c3)cc2C(F)(F)F)CC1", "test": "binding, competition with immobilised ligand", "setting": "1 µM", "remaining binding [%]": 100}
{"SMILES": "CCC(=O)N[C@@H]1CC[C@H](C(=O)N(C)c2ccc(-c3nc4ccccc4o3)cc2)C1", "test": "cell-free assay, competition with immobilised ligand", "setting": "1 µM", "remaining binding [%]": 100}
{"SMILES": "CN(C)c1ncc(F)c(-c2cnn3ncccc23)n1", "test": "binding", "setting": "1 µM", "remaining binding [%]": 87}
{"SMILES": "O=C(NCCCN1CCOCC1)c1ccc(Nc2nccc(-c3cc4ccccc4s3)n2)cc1", "test": "binding, competition with immobilised ligand", "setting": "1 µM", "remaining binding [%]": 95}
{"SMILES": "Nc1ncc2c(n1)-c1c([nH]c3ccc(C#CC4CC4)cc13)CCCC2", "test": "binding, competition with immobilised ligand", "setting": "1 µM", "remaining binding [%]": 100}
{"SMILES": "CN(CCCC(F)(F)F)c1nccc(-c2cnn3ncccc23)n1", "test": "binding", "setting": "1 µM", "remaining binding [%]": 100}
{"SMILES": "COc1ncc2cc3ccccc3nc2c1C#N", "test": "cell-free assay, competition with immobilised ligand", "setting": "5 µM", "remaining binding [%]": 88}
{"SMILES": "COc1ccnn2ncc(-c3ccnc(N(C)C)n3)c12", "test": "binding", "setting": "1 µM", "remaining binding [%]": 78}
{"SMILES": "NS(=O)(=O)c1cc(NC(=O)Cc2ccccc2)ccc1Oc1cccc(Cl)c1", "test": "cell-free assay, competition with immobilised ligand", "setting": "1 µM", "remaining binding [%]": 87}
{"SMILES": "COc1cnc(Nc2cccc(S(N)(=O)=O)c2)nc1N1CCN(c2ccccc2)C(=O)C1", "test": "binding, competition with immobilised ligand", "setting": "1 µM", "remaining binding [%]": 90}
{"SMILES": "CC(=O)Nc1c(C(C)=O)c(=O)n(C)c2nc(-c3ccc(Cl)cc3Cl)c(-c3ccc(Cl)cc3)cc12", "test": "cell-free assay, competition with immobilised ligand", "setting": "1 µM", "remaining binding [%]": 100}
{"SMILES": "C[C@H]1CCN(c2nccc(-c3cnn4ncccc34)n2)C1", "test": "binding", "setting": "1 µM", "remaining binding [%]": 66}
{"SMILES": "Cc1cc(C)c(-n2ccn3nc(-c4cccnc4)cc23)cc1NC(=O)c1cc(C#N)cc(S(F)(F)(F)(F)F)c1", "test": "cell-free assay, competition with immobilised ligand", "setting": "0.1 µM", "remaining binding [%]": 75.3}
{"SMILES": "O=C(c1ccc(Nc2ncc(Cl)c(-c3ccc(Cl)s3)n2)cc1)N1CCC(N2CCCC2)CC1", "test": "binding, competition with immobilised ligand", "setting": "1 µM", "remaining binding [%]": 84}
{"SMILES": "O=C(Nc1ccc(Oc2ccc(F)cc2)cc1)N1CCc2ncccc2[C@H]1c1ccc(F)cc1", "test": "cell-free assay, competition with immobilised ligand", "setting": "1 µM", "remaining binding [%]": 100}
{"SMILES": "N[C@H]1CCN(c2nccc(-c3cnn4ncccc34)n2)C1", "test": "binding", "setting": "1 µM", "remaining binding [%]": 100}
